A selection: hits, their analogues and other compounds. The true share with any hit is near 2.6%.
PHOSPHO1 block = PubChem AID 1565. Phosphoethanolamine/phosphocholine phosphatase (Homo sapiens), Q8TCT1. hit rate 1.1% among 290,000. inhibition, % at 13.3 µM. recombinant PHOSPHO1, absorbance phosphatase assay; in the data active = inhibition above about 60%
ARFGAP1 inhibitor = inhibitors of rat ARFGAP1 GAP activity, primary screen, biochemical, fluorescence polarization, GDP tracer. ADP-ribosylation factor GTPase-activating protein 1 (Rattus norvegicus), Q62848. Arfgap1-stimulated ARF1 GTP hydrolysis, GDP FP detection. inhibition, % at 16.5 µM. hit rate 0.26% among 360,000. AID 651572, 2012;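 active = inhibition above a per-plate limit, mean inhibition of low control wells plus 3 SD, cut at about 25% in these data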;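 also: 0% = DMSO wells with enzyme and 100% = wells lacking Arfgap1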
Target sequence (Q62848 1-136 limits assumed): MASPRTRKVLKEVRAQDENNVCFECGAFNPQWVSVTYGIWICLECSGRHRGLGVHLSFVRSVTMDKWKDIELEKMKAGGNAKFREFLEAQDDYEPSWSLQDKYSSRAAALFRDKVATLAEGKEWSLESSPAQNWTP
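Material: rat Arfgap1 GAP domain (His6, aa 1-136), purified enzyme. Also added: human ARF1(Δ1-17)-GTP substrate. Compound dosing: 16.5 µM single point, 1.26% DMSO. Timing: enzyme reaction 120 min at 25 °C after 20 min preincubation. Signal: GDP detection by fluorescence polarization. Read-out basis: percent inhibition of GAP-stimulated GDP formation, scaled between DMSO and no-Arfgap1 medians.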
Calb FLC = C. albicans growth inhibition with fluconazole, primary screen, CaCi-2 strain, Alamar Blue fluorescence. growth inhibition, % (test concentration not listed). C. albicans CaCi-2 (fluconazole-resistant clinical isolate) + fluconazole, 48 h. hit rate 0.57% among 300,000;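 active = growth inhibition above about 58% in most replicates, limit read from the data, passing the limit was not always enough; inconclusive = exactly half the replicates above a set limit; inactive = most replicates below a set limit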;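 also: all wells also contain fluconazole at 8 µg/ml as a sub-toxic cotreatment; 0% = median of DMSO wells and 100% = median of geldanamycin control wells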
IMP-1 inhibitor = IMP-1 metallo-beta-lactamase inhibitors, primary screen, biochemical, epi-absorbance readout, Pseudomonas aeruginosa enzyme | AID 1556, 2009 | hit rate 0.45% among 290,000 | purified IMP-1, nitrocefin hydrolysis, epi-absorbance fluorescence | metallo-beta-lactamase IMP-1 (Pseudomonas aeruginosa) | inhibition, % at 5.6 µM;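 active = inhibition above the mean plus 3 SD of all compounds in the same screening run, cut at about 4.5% in these data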;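 also: 0% = IMP-1 with DMSO and 100% = DMSO wells lacking enzyme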
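System: purified IMP-1; amount: IMP-1 0.2 nM before substrate addition; compound: single dose, 5.6 µM; times: 25 °C, 15 min preincubation, 25 min reaction; signal: Epi-absorbance via hydrolysed-nitrocefin quenching of white-plate fluorescence, 480/530 nm, EDTA stop; benchmarks: DMSO with and without IMP-1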
ASAP1 GAP inh = inhibitors of human ASAP1 ArfGAP activity, primary screen, biochemical, fluorescence polarization | Arf-GAP with SH3 domain, ANK repeat and PH domain-containing protein 1 (Homo sapiens), … | ASAP1-stimulated ARF1 GTP hydrolysis, GDP FP detection | inhibition, % at 16.5 µM | hit rate 0.19% among 360,000; in the data active = inhibition above about 25%;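 also: 0% = vehicle with enzyme and substrate and 100% = no enzyme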
Target sequence (Q9ULH1 325-724 limits assumed): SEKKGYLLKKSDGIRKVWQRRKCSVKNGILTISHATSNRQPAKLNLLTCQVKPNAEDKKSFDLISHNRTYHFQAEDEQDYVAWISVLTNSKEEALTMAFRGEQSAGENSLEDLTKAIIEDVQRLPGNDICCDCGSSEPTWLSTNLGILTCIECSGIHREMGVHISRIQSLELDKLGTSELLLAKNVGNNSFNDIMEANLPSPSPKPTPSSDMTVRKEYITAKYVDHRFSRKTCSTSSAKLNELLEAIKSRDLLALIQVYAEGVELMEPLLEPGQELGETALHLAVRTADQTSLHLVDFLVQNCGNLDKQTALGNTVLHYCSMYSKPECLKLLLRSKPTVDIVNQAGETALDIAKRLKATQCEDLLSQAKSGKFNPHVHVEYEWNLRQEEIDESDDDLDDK
VIM-2 inhibitor = VIM-2 metallo-beta-lactamase inhibitors, primary screen, biochemical, epi-absorbance readout, Pseudomonas aeruginosa enzyme. purified VIM-2, nitrocefin hydrolysis, epi-absorbance fluorescence. inhibition, % at 5.6 µM. hit rate 0.89% among 290,000. AID 1527, 2009;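 active = inhibition above the mean of all tested compounds plus 3 SD, cutoff set per screening run, cut at about 7.5% in these data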;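 also: red hydrolysis product quenches plate fluorescence so inhibitors raise well fluorescence; 0% = enzyme with DMSO and 100% = DMSO without enzyme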
Starred values were filed as active, the others as inactive; ? = inconclusive; . = not tested or not shown.

SMILES | PHOSPHO1 block | ARFGAP1 inhibitor | Calb FLC | IMP-1 inhibitor | ASAP1 GAP inh | VIM-2 inhibitor
N#Cc1ccc2nc(-c3ccc(CN4CCC(n5c(=O)[nH]c6cc(Cl)ccc65)CC4)cc3)c(-c3ccccc3)nc2c1 | . | 0.5 | . | . | 8.2 | .
COC(=O)C(C)Oc1cc(C)cc2oc(=O)c3c(c12)CCCC3 (centres undefined) | -17.0 | 9.6 | -3.2 | -1.6 | -4.4 | 9.9*
O=C(C[N+]12CCC(CC1)C(C(O)(c1ccccc1)c1ccccc1)C2)c1ccc(Br)cc1 (centres undefined) | 19.7 | 0.5 | 94.9* | -4.1 | 5.0 | -0.9
CCN(CC)C(=O)c1ccc(NC(=O)COc2ccc(-c3nn(C)c(=O)c4ccccc34)cc2)cc1 | 12.1 | -6.9 | 12.1 | -1.8 | 2.4 | 9.0*
O=C1NC(=S)N(Cc2ccco2)C(=O)/C1=C\c1cccs1 | 76.9* | . | . | 5.1* | . | 1.6
CCOC(=O)C(C)Oc1cc(C)cc2oc(=O)c3c(c12)CCCC3 (centres undefined) | 6.7 | -10.5 | 0.6 | -3.9 | -12.0 | 0.9
CN1C2(C)c3ccccc3C1(c1ccccc1)c1ccccc12 | . | 8.7 | . | . | -0.4 | .
COC(=O)c1cc(COc2cc(C)cc3oc(=O)c4c(c23)CCC4)c(C)o1 | -13.6 | . | . | . | . | .
CN(C)c1ccc(NC(=O)CN2C(=O)CN=C(c3ccccc3)c3cc(Cl)ccc32)cc1 | 60.4* | -3.2 | -12.5 | 4.5* | -0.1 | -1.8
CCN(CC)C(=O)c1ccc(NC(=O)c2cn(-c3ccccc3)nc2-c2ccc(OC)cc2)cc1 | 32.2 | -2.2 | -4.2 | -3.6 | 4.4 | -3.2
S=C(c1ccc(Cl)cc1)N1CCOCC1 | 62.4* | -4.7 | -2.3 | -0.5 | 10.8 | -1.2
Nc1c(C(=O)NCc2ccco2)c2nc3ccccc3nc2n1Cc1ccccc1 | -13.0 | 3.8 | 54.6 | -2.3 | 1.1 | -3.6
CCCCCCC[n+]1ccc(-c2cc[n+](CCCCCCC)cc2)cc1 | 47.7 | -2.7 | ? | 5.0* | -0.4 | -0.9
CCN(CC)CCCNC(=O)c1c(O)c2ccccc2n(Cc2ccccc2)c1=O | 27.0 | -5.6 | 6.1 | -2.7 | 8.0 | 12.1*
CC[n+]1c(/C=C/N(C)c2ccccc2)sc2ccc(Cl)cc21 | 11.5 | -3.0 | 105.7* | -1.8 | 2.8 | 0.7
O=C(c1ccc(Cl)cc1)N1CCC2(CC1)OCCO2 | . | -9.3 | -6.8 | 1.1 | 10.7 | 1.0
CC(=O)c1ccc2c(c1)C1C(Cl)C(Sc3ccccc3[N+](=O)[O-])CC1C(C(=O)O)N2 (centres undefined) | -16.2 | -0.1 | . | -2.5 | -0.5 | -3.0
S=C(NCCc1ccccc1)N1Cc2cc(Br)ccc2-n2nncc2C1 | . | 0.9 | . | . | 1.2 | .
CCOC(=O)[C@]12Cc3cc(C)ccc3[C@H]1N(C1CCCCC1)C(=O)c1cc(OC)ccc12 | . | -11.8 | . | . | 0.9 | .
O=C(NCCN1CCC2(CC1)C(=O)NCN2c1ccccc1)c1cc(C(F)(F)F)ccc1C(F)(F)F | . | -7.5 | . | . | 9.3 | .
CCN1/C(=C\C=C\C2=[N+](CC)c3ccccc3C2(C)C)C(C)(C)c2ccccc21 | 1.9 | . | -5.9 | 5.5* | . | 5.4
c1ccc2c[n+](CCCCCCCCCC[n+]3ccc4ccccc4c3)ccc2c1 | . | -1.6 | . | . | -4.6 | .
O=C1C2CCCN2C(c2ccccc2)N1c1ccccn1 (centres undefined) | 3.9 | -1.0 | 62.6* | -6.8 | -2.7 | 0.3
Cc1cc(OCC(=O)N[C@@H](Cc2ccccc2)C(=O)O)c2c3c(c(=O)oc2c1)CCCC3 | 28.6 | -9.8 | -2.5 | -4.3 | 4.0 | 11.3*
Cn1ccnc1P(=S)(c1nccn1C)N1CCOCC1 | 76.1* | 7.3 | -8.2 | -1.7 | 3.9 | 0.0
COC(=O)c1nc(-c2ccc3c(n2)C(=O)C(N)=C(OC)C3=O)c(N)c(-c2ccc(OC)c(OC)c2O)c1C | 38.1 | 0.3 | 19.2 | -3.8 | 30.5* | -2.2
OC1CN2CCCC(O)C2C1O (centres undefined) | . | 4.3 | . | . | 4.9 | .
O=C1C2CCCN2C(c2ccc(Cl)cc2)N1c1ccccn1 (centres undefined) | 15.5 | 5.1 | 11.1 | -3.2 | 12.2 | -2.7
